{"data": "Assay results of several laboratories", "blaNDM-1": "Metallo-beta-lactamase type 2 (blaNDM-1, Klebsiella pneumoniae, UniProt C7C422)", "HLA class I histocompatibility antigen, B alpha chain": "HLA class I histocompatibility antigen, B alpha chain (Homo sapiens, UniProt P01889)", "MGLL": "Monoglyceride lipase (MGLL, Homo sapiens, UniProt Q99685)", "HTR2B": "5-hydroxytryptamine receptor 2B (HTR2B, Homo sapiens, UniProt P41595)", "note": "Protocols differ between the studies behind these lines."}
{"SMILES": "OCC(S)CS (stereo not drawn)", "target": "blaNDM-1", "assay": "enzyme activity, inhibitor, fluorescence", "IC50 [µM]": 4.21}
{"SMILES": "CC[C@H](C)[C@H](NC(=O)[C@H](CC(C)C)NC(=O)CN)C(=O)N[C@H](C(=O)N[C@@H](CC(C)C)C(=O)N[C@@H](CO)C(=O)N[C@@H](Cc1ccc(O)cc1)C(=O)N[C@@H](Cc1c[nH]cn1)C(=O)N[C@@H](CC(C)C)C(=O)O)[C@@H](C)O", "target": "HLA class I histocompatibility antigen, B alpha chain", "assay": "ligand displacement, radioligand", "IC50 [µM]": 14.3}
{"SMILES": "CC(=O)c1cc(O)c2ccccc2c1O", "target": "mRNA cap guanine-N(7) methyltransferase (RNMT, Homo sapiens, UniProt O43148)", "assay": "enzyme activity, inhibitor", "IC50 [µM]": 63.3}
{"SMILES": "CN1CCN(CC/C=C2/c3ccccc3Sc3ccc(S(=O)(=O)N(C)C)cc32)CC1", "target": "5-hydroxytryptamine receptor 2C (HTR2C, Homo sapiens, UniProt P28335)", "assay": "ligand displacement, radioligand", "IC50 [µM]": 2.8}
{"SMILES": "CC(C)[C@H](NC(=O)[C@@H](NC(=O)[C@H](CCC(=O)O)NC(=O)[C@@H](NC(=O)[C@H](Cc1ccccc1)NC(=O)[C@H](C)NC(=O)[C@H](CO)NC(=O)[C@@H](NC(=O)[C@@H](N)CO)[C@@H](C)O)C(C)C)[C@@H](C)O)C(=O)O", "target": "HLA class I histocompatibility antigen, B alpha chain", "assay": "ligand displacement, radioligand", "IC50 [µM]": 8.86}
{"SMILES": "Fc1ccc(CC(c2ccccc2)N2CCCC2)cc1 (stereo not drawn)", "target": "Sigma intracellular receptor 2 (Tmem97, Rattus norvegicus, UniProt Q5U3Y7)", "assay": "ligand displacement, radioligand", "IC50 [µM]": "> 10"}
{"SMILES": "Cc1c2ccncc2c(C)c2c1[nH]c1ccccc12", "target": "blaNDM-1", "assay": "enzyme activity, inhibitor", "IC50 [µM]": "> 30"}
{"SMILES": "NC(=O)c1cccc(-c2cccc(OC(=O)NC3CCCCC3)c2)c1", "target": "MGLL", "assay": "enzyme activity, inhibitor, absorbance", "IC50 [µM]": "> 10"}
{"SMILES": "CC(C)C[C@H](NC(=O)[C@H](Cc1ccccc1)NC(=O)c1cnccn1)B(O)O", "target": "Complement C1r subcomponent (Homo sapiens, UniProt P00736)", "assay": "enzyme activity, inhibitor", "IC50 [µM]": "> 33"}
{"SMILES": "CSCC[C@H](NC(=O)[C@H](CCC(N)=O)NC(=O)[C@H](C)NC(=O)[C@H](CO)NC(=O)[C@@H](N)CO)C(=O)N[C@@H](CC(N)=O)C(=O)N[C@@H](CC(C)C)C(=O)N[C@@H](CC(N)=O)C(=O)N[C@H](C(=O)N[C@@H](Cc1ccccc1)C(=O)N[C@@H](CC(C)C)C(=O)N[C@@H](CC(N)=O)C(=O)O)[C@@H](C)O", "target": "1-deoxy-D-xylulose-5-phosphate synthase (dxs, Deinococcus radiodurans, UniProt Q9RUB5)", "assay": "enzyme activity, inhibitor, absorbance", "setting": "pH 7.6, with preincubation", "IC50 [µM]": 49}
{"SMILES": "OCCN(CCO)c1nc(N2CCCCC2)c2nc(N(CCO)CCO)nc(N3CCCCC3)c2n1", "target": "blaNDM-1", "assay": "enzyme activity, inhibitor", "IC50 [µM]": "> 10"}
{"SMILES": "C[C@H](NC(=O)[C@@H](CCC(=O)O)NC(=O)CN1CCN(CC(=O)O)CCN(CC(=O)O)CCN(CC(=O)O)CC1)C(=O)N[C@@H](Cc1ccc(O)cc1)C(=O)NCC(=O)N[C@@H](Cc1c[nH]c2ccccc12)C(=O)N[C@H](C(=O)N[C@@H](CC(=O)O)C(=O)N[C@@H](Cc1cccc2ccccc12)C(N)=O)c1ccccc1", "target": "Gastrin/cholecystokinin type B receptor (CCKBR, Homo sapiens, UniProt P32239)", "assay": "ligand displacement, radioligand", "IC50 [µM]": 0.184}
{"SMILES": "CN(Cc1ccccc1)C(=O)Oc1nsnc1N1CCCCC1", "target": "MGLL", "assay": "enzyme activity, inhibitor", "IC50 [µM]": 5.6}
{"SMILES": "c1ccc(CNCc2ccccn2)nc1", "target": "blaNDM-1", "assay": "enzyme activity, inhibitor, fluorescence", "IC50 [µM]": 2.6}
{"SMILES": "CSCC[C@H](NC(=O)[C@@H](NC(=O)[C@@H](NC(=O)[C@H](CC(C)C)NC(=O)[C@H](CC(N)=O)NC(=O)[C@H](CC(N)=O)NC(=O)[C@@H](NC(=O)[C@H](C)NC(=O)[C@@H](N)CC(C)C)[C@@H](C)O)C(C)C)C(C)C)C(=O)O", "target": "HLA class I histocompatibility antigen, B alpha chain", "assay": "ligand displacement, radioligand", "IC50 [µM]": 0.055}
{"SMILES": "Ic1ccccc1CN[C@@H]1C2CCN(CC2)[C@@H]1C(c1ccccc1)c1ccccc1 (racemic)", "target": "Substance-P receptor (TACR1, Homo sapiens, UniProt P25103)", "assay": "ligand displacement, radioligand", "IC50 [µM]": 0.00725}
{"SMILES": "CCCCCNC(=N)N/N=C/c1c[nH]c2ccc(OC)cc12", "target": "HTR2B", "assay": "ligand displacement, radioligand", "IC50 [µM]": 0.008}
{"SMILES": "O=C(O)c1ccccn1", "target": "blaNDM-1", "assay": "enzyme activity, inhibitor, fluorescence", "IC50 [µM]": 84}
{"SMILES": "CC[C@H](C)[C@H](NC(=O)[C@@H]1CCCN1C(=O)[C@@H](NC(=O)[C@H](CC(C)C)NC(=O)[C@H](CCC(N)=O)NC(=O)[C@H](Cc1ccccc1)NC(=O)[C@H](C)NC(=O)[C@@H](N)CCCCN)[C@@H](C)O)C(=O)N[C@@H](C)C(=O)N[C@H](C(=O)O)C(C)C", "target": "HLA class I histocompatibility antigen, B alpha chain", "assay": "ligand displacement, radioligand", "IC50 [µM]": 8.6}
{"SMILES": "COc1cc(CC(C)N)c(OC)cc1I (racemic)", "target": "HTR2B", "assay": "ligand displacement, radioligand", "IC50 [µM]": 0.0031}
{"SMILES": "C[C@H](N)[C@H](O)c1cccc(O)c1", "target": "HTR2B", "assay": "calcium signal, antagonist, fluorescence", "IC50 [µM]": 7.38}
